From article PMC2386079 (Journal of Antimicrobial Chemotherapy, 2008)
Where two headings read alike, the source gives them in different places.

Legend:
J774 macrophages [1] = experiment: release of lactate dehydrogenase; assay type: cell-based, mouse; settings: 24 h incubation, telavancin 90 mg/L, vancomycin 50 mg/L, oritavancin 25 mg/L (human Cmax), controls 5.0 ± 0.2%, n = 3
Procedure, shortened: (§1)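 LDH release into the culture medium was measured after exposure to the test compound to assess pericellular membrane integrity. J774 macrophages were grown in RPMI 1640 and rat embryo fibroblasts in Dulbecco's modified Eagle's medium, both with 10% fetal calf serum.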

rat embryo fibroblasts [2] = experiment: total phospholipid and cholesterol content, fibroblasts; assay type: cell-based; settings: 72 h, telavancin 90 mg/L, vancomycin 50 mg/L, oritavancin 25 mg/L, n = 6–8; for total cholesterol content: control 130 ± 16 nmol/mg of protein; for total phospholipid content: control 295 ± 8 nmol/mg of protein
rat embryo fibroblasts [3] = experiment: release of lactate dehydrogenase; assay type: cell-based; settings: 72 h incubation, telavancin 90 mg/L, vancomycin 50 mg/L, oritavancin 25 mg/L (human Cmax), controls 13.4 ± 3.7%, n = 3
Procedure, shortened: as §1

[4] = cited from earlier work
J774 mouse macrophages = experiment: total phospholipid and cholesterol content, macrophages; assay type: cell-based; settings: 24 h, telavancin 90 mg/L, vancomycin 50 mg/L, oritavancin 25 mg/L, n = 6–8; for total cholesterol content: control 72 ± 3 nmol/mg of protein; for total phospholipid content: control 204 ± 10 nmol/mg of protein
J774 macrophages [5] = settings: cited from earlier work; for accumulation level in macrophages: recorded previously in the same conditions (macrophages, 24 h)
J774 macrophages [6] = experiment: cellular uptake, accumulation and efflux; assay type: in vitro ADME, mouse
rat embryo fibroblasts [7] = experiment: electron microscopy with morphometric analysis of lysosomal changes, fibroblasts; assay type: cell-based; settings: 72 h
J774 macrophages [8] = experiment: subcellular distribution by cell fractionation and isopycnic centrifugation; assay type: in vitro ADME, mouse; settings: 24 h, 90 mg/L
Procedure, shortened: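 J774 macrophages were exposed 24 h at 37°C to 90 mg/L labelled test compound in 10% serum medium. They were then scraped into 0.25 M sucrose/1 mM EGTA/3 mM imidazole pH 7.4 and homogenised. Low-speed spin gave unbroken cells/nuclei; high-speed spin split granules/membranes from supernatant. The granule fraction was run on an isopycnic sucrose gradient, with densities standardised 1.08–1.21. Radioactivity, protein and marker enzymes were measured, expressed as % recovered per fraction.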

rat embryo fibroblasts [9] = experiment: cellular uptake; assay type: in vitro ADME; settings: stated for both cell types
J774 macrophages [10] = experiment: electron microscopy with morphometric analysis of lysosomal changes, macrophages; assay type: cell-based, mouse; settings: 24 h

| Molecule | release of lactate dehydrogenase (J774 macrophages [1]) [%] | total cholesterol content (rat embryo fibroblasts [2]) | total phospholipid content (rat embryo fibroblasts [2]) | release of lactate dehydrogenase (rat embryo fibroblasts [3]) [%] | human Cmax [4] [µg/mL] | total cholesterol content (J774 mouse macrophages) | total phospholipid content (J774 mouse macrophages) | accumulation level in macrophages (J774 macrophages [5]) [fold] | further results |
| --- | --- | --- | --- | --- | --- | --- | --- | --- | --- |
| CN[C@H](CC(C)C)C(=O)N[C@H]1C(=O)N[C@@H](CC(N)=O)C(=O)N[C@H]2C(=O)N[C@H]3C(=O)N[C@H](C(=O)N[C@H](C(=O)O)c4cc(O)cc(O)c4-c4cc3ccc4O)[C@H](O)c3ccc(c(Cl)c3)Oc3cc2cc(c3O[C@@H]2O[C@H](CO)[C@@H](O)[C@H](O)[C@H]2O[C@H]2C[C@](C)(N)[C@H](O)[C@H](C)O2)Oc2ccc(cc2Cl)[C@H]1O [vancomycin, Vancomycin] | 5.0 ± 1.5 | slight but not significant increase | Neither telavancin nor vancomycin caused detectable increase | 17.1 ± 1.3 | 50 | slight but not significant increase | Neither telavancin nor vancomycin caused detectable increase | ~8 |  |
| Oritavancin | 15.5 ± 1.5 | marked, statistically significant increase | significant increases | 18.2 ± 3.0 | 25 | marked, statistically significant increase | significant increases | ~370 | initial uptake clearance rate (J774 macrophages [5]; J774 macrophages): ~150 µL/mg of protein/h |
| Telavancin | 4.9 ± 1.0 | slight but not significant increase | Neither telavancin nor vancomycin caused detectable increase | 16.9 ± 2.5 | 90 | slight but not significant increase | Neither telavancin nor vancomycin caused detectable increase |  | accumulation level in macrophages (J774 macrophages [6]; 24 h): ~45 fold; apparent rate of efflux relative to influx (fold lower) (J774 macrophages [6]; initial uptake 12 h at 90 mg/L, then drug-free medium for 24 h): ~5.7 fold; uptake rate without serum relative to with serum (fold faster) (J774 macrophages [6]; medium not supplemented with calf serum, 5 h, 10–90 mg/L, data not shown): ~ 1.7 fold; clearance rate (abstract) (J774 macrophages [6]; stated for both cell types): ~10 mL/g of protein/h; ultrastructural alterations (electron microscopy) (rat embryo fibroblasts [7]; 90 mg/L): enlargement of lysosomes that were filled with a pleiotropic material; morphometric alterations compared with oritavancin (rat embryo fibroblasts [7]; 90 mg/L telavancin vs 20 mg/L oritavancin): considerably milder than in cells incubated with 20 mg/L oritavancin; morphometric changes compared with vancomycin (rat embryo fibroblasts [7]; 90 mg/L telavancin vs 50 mg/L vancomycin): changes similar to those seen with 50 mg/L vancomycin; cell-associated drug recovered in supernatant fraction (J774 macrophages [8]; N-acetyl-β-glucosaminidase 6%): 10%; cell-associated drug recovered in unbroken cells/nuclei fraction (J774 macrophages [8]; N-acetyl-β-glucosaminidase 27%): 35%; cell-associated drug recovered in granules/membranes fraction (J774 macrophages [8]; N-acetyl-β-glucosaminidase 67%): 55%; half-life ([4]; serum, once-daily administration): 7.5 h; cellular concentration in human alveolar macrophages ([4]; within 8–24 h after systemic administration of therapeutic doses): ~ 50 mg/L; clearance rate (abstract) (rat embryo fibroblasts [9]): ~10 mL/g of protein/h; ultrastructural alterations (electron microscopy) (J774 macrophages [10]; J774 macrophages, 90 mg/L): enlargement of lysosomes that were filled with a pleiotropic material; morphometric changes compared with vancomycin (J774 macrophages [10]; macrophages, 25 mg/L telavancin vs 50 mg/L vancomycin): changes similar to those seen with 50 mg/L vancomycin; morphometric alterations compared with oritavancin (J774 macrophages [10]; macrophages, 90 mg/L telavancin vs 20 mg/L oritavancin): considerably milder than in cells incubated with 20 mg/L oritavancin |
